Results reported in ChEMBL document CHEMBL3120083, “Discovery of N-[4-[6-tert-butyl-5-methoxy-8-(6-methoxy-2-oxo-1H-pyridin-3-yl)-3-quinolyl]phenyl]methanesulfonamide (RG7109), a potent inhibitor of the hepatitis C virus NS5B polymerase” (J Med Chem, 2014).

Columns and labels:
Hepatitis C virus [1] = experiment: Ratio of EC50 for Hepatitis C virus genotype 1a H77 in presence of human serum to EC50 for Hepatitis C virus genotype 1a H77; type: functional, Hepacivirus hominis
Hepatitis C virus [2] = experiment: Antiviral activity against Hepatitis C virus genotype 1b Con1 infected in human 2209-23 cells after 72 hrs by luciferase reporter gene assay; type: functional, organism-based, Hepacivirus hominis; settings: isolate Con1, 2209-23, 72 h
Procedure, shortened: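 Stable GT-1b Con1 subgenomic replicon cell line expressing a renilla luciferase reporter, used as the readout of inhibition. EC50 from luciferase signal, n 2.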

Hepatitis C virus [3] = experiment: Antiviral activity against Hepatitis C virus genotype 1b Con1 infected in human 2209-23 cells after 72 hrs by luciferase reporter gene assay in presence of 40% human serum; type: functional, organism-based, Hepacivirus hominis; settings: isolate Con1, 2209-23, 72 h
Hepatitis C virus [4] = experiment: Ratio of EC50 for Hepatitis C virus genotype 1b Con1 in presence of human serum to EC50 for Hepatitis C virus genotype 1b Con1; type: functional, Hepacivirus hominis, isolate Con1
Hepatocyte [5] = experiment: Intrinsic clearance in rat hepatocytes assessed per 10^6 cells; type: ADME, cell-based
Procedure, shortened: (§1)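 Suspended hepatocytes (about 1.0×10^6 cells/mL) in Williams' medium E with glutamine, antibiotics, insulin, dexamethasone and 10% FCS, 37 °C, 5% CO2, shaken at 900 rpm. Compound at 0.1–10.0 μM. Stopped with methanol plus internal standard at 2–180 min. Parent remaining by LC/MS/MS peak area ratio, in duplicate.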

Hepatocyte [6] = experiment: Intrinsic clearance in human hepatocytes assessed per 10^6 cells; type: ADME, cell-based; procedure, shortened: as §1
[7] = Ratio of EC50 for Hepatitis C virus genotype 1a H77 to EC50 for Hepatitis C virus genotype 1b Con1; type: functional
Hepatitis C virus [8] = experiment: Antiviral activity against Hepatitis C virus genotype 1a H77 infected in human 2209-23 cells after 72 hrs by luciferase reporter gene assay; type: functional, organism-based, Hepacivirus hominis; settings: genotype 1a H77, 2209-23, 72 h
Hepatitis C virus [9] = experiment: Antiviral activity against Hepatitis C virus genotype 1a H77 infected in human 2209-23 cells after 72 hrs by luciferase reporter gene assay in presence of 40% human serum; type: functional, organism-based, Hepacivirus hominis; settings: genotype 1a H77, 2209-23, 72 h

Row | Structure (SMILES) | EC50 (Hepatitis C virus [2]) [µM] | EC50 (Hepatitis C virus [8]) [µM] | Ratio EC50 (Hepatitis C virus [1]) | EC50 (Hepatitis C virus [3]) [µM] | EC90 (Hepatitis C virus [3]) [µM] | Ratio EC50 (Hepatitis C virus [4]) | CLH (Hepatocyte [5]) [uL/min/10^6 cells] | CLH (Hepatocyte [6]) [uL/min/10^6 cells] | Ratio EC50 [7] | EC50 (Hepatitis C virus [9]) [µM] | EC90 (Hepatitis C virus [9]) [µM]
1 | COc1c(C(C)(C)C)cc(-n2ccc(=O)[nH]c2=O)c2ncc(-c3ccc(NS(C)(=O)=O)cc3)cc12 | 0.0032 | 0.0072 | 1.7 | 0.0056 | 0.029 | 1.7 | 20 | 7.9 | 2.2 | 0.016 | 0.123
2 | COc1c(C(C)(C)C)cc(-n2ccc(=O)[nH]c2=O)c2ccc(-c3ccc(NS(C)(=O)=O)cc3)nc12 | 0.012 | 0.083 |  |  |  |  |  |  |  |  | 
3 | CC(C)(C)c1nc(-n2ccc(=O)[nH]c2=O)c2ccc(-c3ccc(NS(C)(=O)=O)cc3)cc2n1 |  | 0.017 |  |  |  |  |  |  |  |  | 

Molecules with a lower EC50 (Hepatitis C virus [8]), results first:

Row | EC50 (Hepatitis C virus [2]) [µM] | EC50 (Hepatitis C virus [8]) [µM] | Structure (SMILES) | Ratio EC50 (Hepatitis C virus [1]) | EC50 (Hepatitis C virus [3]) [µM] | EC90 (Hepatitis C virus [3]) [µM] | Ratio EC50 (Hepatitis C virus [4]) | CLH (Hepatocyte [5]) [uL/min/10^6 cells] | CLH (Hepatocyte [6]) [uL/min/10^6 cells] | Ratio EC50 [7] | EC50 (Hepatitis C virus [9]) [µM] | EC90 (Hepatitis C virus [9]) [µM]
4 | 0.001 | 0.004 | COc1c(C(C)(C)C)cc(-n2ccc(=O)[nH]c2=O)c2ccc(-c3ccc(NS(C)(=O)=O)cc3)cc12 |  |  |  |  |  |  |  |  | 
5 | 0.0031 | 0.0052 | COc1c(C(C)(C)C)cc(-c2ccc[nH]c2=O)c2ncc(-c3ccc(NS(C)(=O)=O)cc3)cc12 | 0.8 | 0.011 | 0.047 | 0.8 |  |  | 1.7 | 0.004 | 0.025
